Compounds with a hit are over-represented: about 2.3% of the library has one in this group of screens.
TRPC4 inh: inhibitors of mouse TRPC4 channel, primary screen, Fluo4 calcium, HEK293 TRPC4beta/mu-opioid cells. B-score at 10 µM. Short transient receptor potential channel 4 (Mus musculus), Q9QUQ5. DAMGO-evoked Fluo4 calcium flux; hits give low values. 300,000 compounds, 0.39% hits. AID 2247, 2010;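 active means B-score over 3 SD under the library average, no early fluorescence shift, positive overall ratio signal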
Target sequence (Q9QUQ5 whole entry, looked up): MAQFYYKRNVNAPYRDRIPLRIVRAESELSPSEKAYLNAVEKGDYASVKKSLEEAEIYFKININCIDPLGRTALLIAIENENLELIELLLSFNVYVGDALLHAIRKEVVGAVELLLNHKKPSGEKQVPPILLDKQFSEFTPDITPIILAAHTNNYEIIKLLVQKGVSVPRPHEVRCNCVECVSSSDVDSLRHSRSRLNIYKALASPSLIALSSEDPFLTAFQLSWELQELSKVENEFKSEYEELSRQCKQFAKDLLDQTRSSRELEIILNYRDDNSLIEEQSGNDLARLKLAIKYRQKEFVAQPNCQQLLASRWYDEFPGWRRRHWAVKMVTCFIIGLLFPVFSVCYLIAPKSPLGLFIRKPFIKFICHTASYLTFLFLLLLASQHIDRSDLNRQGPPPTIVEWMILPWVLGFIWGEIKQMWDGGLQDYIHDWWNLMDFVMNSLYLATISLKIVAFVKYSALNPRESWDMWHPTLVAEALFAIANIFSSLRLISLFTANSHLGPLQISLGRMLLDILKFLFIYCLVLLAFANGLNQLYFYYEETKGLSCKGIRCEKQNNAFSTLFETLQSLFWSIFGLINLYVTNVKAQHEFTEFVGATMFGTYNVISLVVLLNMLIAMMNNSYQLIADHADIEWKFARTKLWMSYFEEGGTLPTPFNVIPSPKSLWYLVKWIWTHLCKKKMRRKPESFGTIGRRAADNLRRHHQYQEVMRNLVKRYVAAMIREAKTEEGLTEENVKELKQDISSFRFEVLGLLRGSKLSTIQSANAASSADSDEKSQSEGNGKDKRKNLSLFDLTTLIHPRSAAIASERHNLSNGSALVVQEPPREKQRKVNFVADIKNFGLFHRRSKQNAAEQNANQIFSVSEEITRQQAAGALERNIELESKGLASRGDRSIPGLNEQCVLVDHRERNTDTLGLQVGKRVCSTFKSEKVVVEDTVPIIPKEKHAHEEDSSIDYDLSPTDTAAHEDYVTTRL
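Signal: kinetic Fluo4 fluorescence imaging of calcium influx. Material: stable TRPC4beta/mu-opioid receptor HEK293 cells. Probe or stimulus: DAMGO in two steps, submaximal then maximal.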
TRPC6 activator: mouse TRPC6 channel activators, primary screen, cell-based, HEK293, membrane potential dye; HEK293-TRPC6 membrane potential dye fluorescence; hits give high values; 310,000 compounds, 0.13% hits; AID 2550, 2010; Short transient receptor potential channel 6 (Mus musculus), Q61143; B-score at 10 µM;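 active means B-score of the integrated fluorescence ratio above library mean plus 3 SD, and starting fluorescence ratio within library mean plus 5 SD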;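 further: higher score means more depolarization so channel activation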
TRPC4 agonist: activators of mouse TRPC4 channel, primary screen, Fluo4 calcium, HEK293 TRPC4beta/mu-opioid cells; Fluo4 calcium fluorescence; hits give high values; Short transient receptor potential channel 4 (Mus musculus), Q9QUQ5; AID 2237, 2010; 310,000 compounds, 0.49% hits; B-score at 10 µM;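 active means B-score above 5 SD of library B-scores, and initial fluorescence ratio not above library mean plus 5 SD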;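 further: positive B-score marks a calcium rise read as TRPC4 activation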
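System – HEK293 cells stably co-expressing mouse TRPC4beta and mu-opioid receptor · Signal – Fluo4 calcium-sensitive dye fluorescence, kinetic, 1 Hz baseline · Benchmarks – buffer (low) and maximal DAMGO (high) · Read-out – B score of integrated fluorescence ratio per well · Incubation – dye loading 45 min room temperature, 110 s kinetic read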
TRPC4 PAM: positive allosteric modulators of TRPC4, primary screen, cell-based, mouse TRPC4beta, HEK293 mu-opioid, Fluo-4 calcium. AID 2227, 2009. Short transient receptor potential channel 4 (Mus musculus), Q9QUQ5. B-score at 10 µM. 310,000 compounds, 0.42% hits. DAMGO EC20, Fluo-4 Ca2+ flux; hits give high values;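 active means B-score of calcium response area above 5 SD of library B-scores, with initial fluorescence ratio within 5 SD of library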
TRPC6 inh: mouse TRPC6 channel inhibitors, primary screen, cell-based, HEK293, membrane potential dye | AID 2553, 2010 | 310,000 compounds, 1.1% hits | B-score at 10 µM | ACh-evoked depolarization; hits give low values;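 active means B-score under library mean minus 3 SD, initial fluorescence not abnormally high, positive integrated signal ratio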;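 further: B-score derived from integrated fluorescence ratio over the kinetic read; more negative B-score means stronger inhibition of depolarization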
TRPC4 sel inh 2: second selectivity test of TRPC6 inhibitors: effect on mouse TRPC4. HEK293 TRPC4/MOR, membrane potential dye fluorescence; channel activated by saturating DAMGO dose. inhibition, % at 10 µM. 920 compounds, 42% hits. shares compounds with TRPC6 inh;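 active means compounds whose fluorescence signal differed from control wells by over 3 SD, either direction, in both duplicate plates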
TRPC4 spec: mouse TRPC4 modulation by TRPC6 hits, confirmation, selectivity assay for TRPC6 inhibitor project, cell-based, HEK293 TRPC4/mu-opioid, membrane potential dye; shares compounds with TRPC6 inh; membrane potential fluorescence; activity change, negative = inhibition, % at 10 µM; 920 compounds, 61% hits;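 active means rise or fall in signal beyond 3 SD of buffer-only wells in both replicate plates, either sign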;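 further: integrated kinetic ratio of fluorescence range over baseline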
HEK293 MPD ctr 2-1: nonspecific membrane potential effects, parental HEK293, confirmation, counter-screen for TRPC6 inhibitor project, cell-based, second counter screen. shares compounds with TRPC6 inh. parental HEK293 membrane potential dye fluorescence; maximal acetylcholine challenge after compound addition. signal change vs control, % at 10 µM. 920 compounds, 31% hits. AID 2779, 2010;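 active means membrane potential signal moving either way by over 3 SD of the maximum-effect control, in both duplicate plates, meaning non-specific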
HEK293 MPD ctr-1: membrane potential modulation in parental HEK293, confirmation, counter-screen for TRPC6 inhibitor project, cell-based; shares compounds with TRPC6 inh; parental HEK293 membrane potential dye fluorescence; membrane potential signal change, % at 10 µM; 920 compounds, 60% hits;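 active means membrane potential signal shifting up or down by more than 3 SD of buffer-only wells, on both duplicate plates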
HEK293 MPD ctr-2: parental HEK293 membrane potential modulation, confirmation, counter-screen for TRPC6 modulator project, cell-based. membrane potential signal change, % at 10 µM. AID 488924, 2010. shares compounds with TRPC6 inh. 2,400 compounds, 51% hits. membrane potential dye fluorescence;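 active means membrane potential signal moves up or down beyond 5 SD from buffer-only wells, on both duplicate plates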
HEK293 MPD ctr 2-2: parental HEK293 nonspecific activity of TRPC6 modulators, second screen; shares compounds with TRPC6 inh; membrane potential dye fluorescence; after compound, maximal acetylcholine stimulation; inhibition, % at 10 µM; 2,400 compounds, 14% hits; AID 488926;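 active means membrane potential signal drops by more than 5 SD from the mean control signal, in both duplicate plates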
TRPC4/MOR mod: TRPC4 modulation by TRPC6 hit compounds, confirmation, selectivity assay for TRPC6 modulator project, cell-based, HEK293 TRPC4/mu-opioid, membrane potential dye, mouse; membrane potential fluorescence; 2,400 compounds, 69% hits; shares compounds with TRPC6 inh; percent change from control (negative = decrease, positive = increase), % at 10 µM;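 active means membrane potential signal moved up or down beyond 5 SD of buffer control wells, in both duplicate plates, actives on both sides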
TRPC4 ctr inh 2: second check of whether TRPC6 modulators also affect mouse TRPC4. inhibition, % at 10 µM. shares compounds with TRPC6 inh. 2,400 compounds, 55% hits. HEK293 TRPC4/mu-opioid, membrane potential dye fluorescence; stimulated with maximal-effect DAMGO. AID 488928;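 active means drop in membrane potential signal beyond 5 SD of the control wells in both duplicate plates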;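 further: TRPC4 counter screen for TRPC6 hits run under conditions tuned for TRPC6 not TRPC4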
TRPC6 block conf: mouse TRPC6 channel inhibitors, confirmation, HEK293 cells, membrane potential dye, duplicate. 3,300 compounds, 43% hits. AID 488960, 2010. shares compounds with TRPC6 inh. inhibition, % at 10 µM. ACh-evoked depolarization;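 active means fluorescence ratio falls more than 5 SD below the full-stimulation control mean, in both duplicate runs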;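 further: integrated fluorescence ratio of peak minus minimum over baseline after agonist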
TRPC6 act confirm: mouse TRPC6 channel activators, confirmation, HEK293 cells, membrane potential dye, duplicate; shares compounds with TRPC6 inh; HEK293-TRPC6 membrane potential dye fluorescence, FDSS; activation, % at 10 µM; 2,800 compounds, 11% hits;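 active means ratio signal rise beyond 5 SD above unstimulated control wells' mean, seen in both duplicate runs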
Of the large screens only hits and unclear results are named; the others gave an inactive call (follow-up assays come after a bar, where shown).

CN1CCN(Cc2cc(=O)oc3cc4c(cc23)CCC4)CC1	none
N=c1n(CCN2CCCC2)c2ccccc2n1CC(O)c1ccc(Cl)c(Cl)c1 (stereo unspecified)	TRPC6 inh -5.8 | HEK293 MPD ctr-2 inactive | HEK293 MPD ctr 2-2 inactive | TRPC4/MOR mod inactive | TRPC4 ctr inh 2 47% | TRPC6 block conf 52% | TRPC6 act confirm inactive
CCN(CC)CC(O)Cn1c(-c2cccc(Cl)c2)nc2cc(C)c(C)cc21 (stereo unspecified)	TRPC6 inh -6.5 | HEK293 MPD ctr-2 inactive | HEK293 MPD ctr 2-2 inactive | TRPC4/MOR mod inactive | TRPC4 ctr inh 2 74% | TRPC6 block conf 63% | TRPC6 act confirm inactive
O=[N+]([O-])c1cccc2c(N3CCCC3)ccnc12	TRPC6 inh -8.9 | HEK293 MPD ctr-2 -360% | HEK293 MPD ctr 2-2 95% | TRPC4/MOR mod -44% | TRPC4 ctr inh 2 56% | TRPC6 block conf 70% | TRPC6 act confirm inactive
Cc1ccccc1-n1c(SCC(=O)O)nc2sc3c(c2c1=O)CCCC3	none
CCOC(=O)Cn1c(=N)n(CCOc2ccc3ccccc3c2)c2ccccc21	TRPC6 inh -5.31 | HEK293 MPD ctr-2 inactive | HEK293 MPD ctr 2-2 inactive | TRPC4/MOR mod inactive | TRPC4 ctr inh 2 70.0% | TRPC6 block conf 40.0% | TRPC6 act confirm inactive
Cc1ccc([N+](=O)[O-])cc1NC(=O)CSc1nncn1-c1ccccn1	none
CCN(CC)CCN(C(=O)Cn1nnc(-c2ccc(C)o2)n1)C(C(=O)NC(C)(C)C)c1cccs1 (stereo unspecified)	TRPC6 activator 18 | HEK293 MPD ctr-2 488% | HEK293 MPD ctr 2-2 inactive | TRPC4/MOR mod 112% | TRPC4 ctr inh 2 32% | TRPC6 block conf inactive | TRPC6 act confirm 242%
COc1ccccc1CNC(=O)CN(C)S(=O)(=O)c1ccc2c(c1)n(C)c(=O)c(=O)n2C	none
c1cncc(-c2nc(NCC3CCCO3)c3ccccc3n2)c1 (stereo unspecified)	none
COc1ccc(CC(=O)NNC(=O)c2c(-c3ccccc3Cl)noc2C)cc1OC	none
CCOC(=O)c1cnc2ccc(Br)cc2c1NCCCN1CCOCC1	none
Cc1ccc(N2C(=O)CC(Sc3nc(C)cc(C)n3)C2=O)cc1 (stereo unspecified)	none
COc1ccccc1-c1coc2c(CN3CCCC(C)C3)c(O)ccc2c1=O (stereo unspecified)	TRPC6 inh -5.87 | HEK293 MPD ctr-2 inactive | HEK293 MPD ctr 2-2 inactive | TRPC4/MOR mod inactive | TRPC4 ctr inh 2 inactive | TRPC6 block conf inactive | TRPC6 act confirm inactive
COC(=O)Cc1c[nH]c2cccc(OCC(O)CN(Cc3ccccc3)C(C)C)c12 (stereo unspecified)	TRPC6 inh -7.2 | TRPC4 sel inh 2 71.5% | TRPC4 spec 0.3% | HEK293 MPD ctr 2-1 inactive | HEK293 MPD ctr-1 inactive | TRPC6 block conf inactive | TRPC6 act confirm inactive
NCCC(=O)N1c2ccccc2Sc2ccc(Cl)cc21	none
CC(C)(C)c1ccc(C2=CSC3=NCCN23)cc1	none
CN(C)CCN(C(=O)c1ccco1)c1nc2cc3c(cc2s1)OCCO3	TRPC6 inh -5.3 | HEK293 MPD ctr-2 -136% | HEK293 MPD ctr 2-2 inactive | TRPC4/MOR mod -40% | TRPC4 ctr inh 2 88% | TRPC6 block conf 60% | TRPC6 act confirm inactive
CCCn1c(SCC(=O)N2CCOCC2)nnc1-c1ccncc1	none
COCCOC(=O)C(C#N)c1nc2ccccc2nc1N1CCN(Cc2ccccc2)CC1 (stereo unspecified)	TRPC6 inh -6.2 | HEK293 MPD ctr-2 inactive | HEK293 MPD ctr 2-2 inactive | TRPC4/MOR mod inactive | TRPC4 ctr inh 2 36% | TRPC6 block conf inactive | TRPC6 act confirm inactive
CC1CCN(Cc2c(O)ccc3c(=O)c(-c4nc5ccccc5s4)c(N)oc23)CC1	none
CCCNC(=O)c1c(O)c2cccc3c2n(c1=O)CCC3	none
CCC(C)(C)n1nnnc1C(c1ccc(F)cc1)N1CCN(C(=O)c2ccco2)CC1 (stereo unspecified)	TRPC6 inh -5.5 | HEK293 MPD ctr-2 124% | HEK293 MPD ctr 2-2 inactive | TRPC4/MOR mod 28% | TRPC4 ctr inh 2 34% | TRPC6 block conf inactive
CC1=C(C(=O)OC(C)C)C(c2cccc(F)c2)N2C(=O)C(C)SC2=N1 (stereo unspecified)	TRPC6 inh -6 | HEK293 MPD ctr-2 inactive | HEK293 MPD ctr 2-2 inactive | TRPC4/MOR mod 13% | TRPC4 ctr inh 2 inactive | TRPC6 block conf inactive | TRPC6 act confirm inactive
CCC(O)CNc1nc(SC)nc2sc3c(c12)CCN(C)C3 (stereo unspecified)	TRPC6 inh -7.2 | HEK293 MPD ctr-2 -167% | HEK293 MPD ctr 2-2 inactive | TRPC4/MOR mod -39% | TRPC4 ctr inh 2 36% | TRPC6 block conf inactive | TRPC6 act confirm inactive
N=c1c(C(=O)NCc2ccc3c(c2)OCO3)cc2c(=O)n3ccccc3nc2n1CC1CCCO1 (stereo unspecified)	none
